Bioassay records (PubChem)
SIRT5 inh: SIRT5 desuccinylase inhibitors, primary screen, biochemical, fluorescence imaging, single point, set 5; 330,000 compounds, 1.1% hits; NAD-dependent protein deacylase sirtuin-5, mitochondrial (Homo sapiens), Q9NXA8; Purified SirT5, succinyl-peptide AMC, trypsin-coupled fluorescence; AID 652115, 2013; inhibition, % at 15 µM; in the data active = inhibition above about 15%; inconclusive = no clear call, values can overlap the other calls
CAL PDZ FP-1: untagged CAL PDZ binding inhibitors, primary screen, biochemical, fluorescence polarization, HTS; inhibition, % at 24.9 µM; 300,000 compounds, 0.92% hits; Golgi-associated PDZ and coiled-coil motif-containing protein (Homo sapiens), Q9HD26; AID 602252, 2012; purified CAL PDZ, TMR-peptide fluorescence polarization, 1 h;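 active = mean inhibition of at least 30% with at least half of replicates also reaching 30%; inconclusive = no clear call, values can overlap the other calls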;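 note: 0% = DMSO neutral control and 100% = excess unlabeled competitor peptide PRC23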
DENV2 CPE rescue: inhibitors of DENV2 cytopathic effect, primary screen, cell-based, plate reader, single concentration. 350,000 compounds, 1.7% hits. AID 651640, 2012. CPE inhibition, % at 9.99 µM. DENV2-infected cells, cytopathic effect rescue; in the data active = CPE inhibition above about 20%, passing the limit was not always enough; inconclusive = no clear call, values can overlap the other calls; tested in BHK-21 cells;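 note: 0% = median of neutral control wells and 100% = median of positive control wells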
ERAP1 inh: human ERAP1 aminopeptidase inhibitors, primary screen, biochemical, single point, plate reader. recombinant ERAP1, Leu-AMC fluorescence, 60 min. inhibition, % at 10.7 µM. 340,000 compounds, 0.15% hits. AID 652197, 2013;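 active = mean replicate inhibition of at least 30%, or all replicates individually reaching that 30% level; inactive = mean below 30% and not every replicate reaching it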;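 note: 0% = neutral control wells and 100% = L-leucinethiol positive control wells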
Target sequence (Q9NZ08 whole entry, looked up): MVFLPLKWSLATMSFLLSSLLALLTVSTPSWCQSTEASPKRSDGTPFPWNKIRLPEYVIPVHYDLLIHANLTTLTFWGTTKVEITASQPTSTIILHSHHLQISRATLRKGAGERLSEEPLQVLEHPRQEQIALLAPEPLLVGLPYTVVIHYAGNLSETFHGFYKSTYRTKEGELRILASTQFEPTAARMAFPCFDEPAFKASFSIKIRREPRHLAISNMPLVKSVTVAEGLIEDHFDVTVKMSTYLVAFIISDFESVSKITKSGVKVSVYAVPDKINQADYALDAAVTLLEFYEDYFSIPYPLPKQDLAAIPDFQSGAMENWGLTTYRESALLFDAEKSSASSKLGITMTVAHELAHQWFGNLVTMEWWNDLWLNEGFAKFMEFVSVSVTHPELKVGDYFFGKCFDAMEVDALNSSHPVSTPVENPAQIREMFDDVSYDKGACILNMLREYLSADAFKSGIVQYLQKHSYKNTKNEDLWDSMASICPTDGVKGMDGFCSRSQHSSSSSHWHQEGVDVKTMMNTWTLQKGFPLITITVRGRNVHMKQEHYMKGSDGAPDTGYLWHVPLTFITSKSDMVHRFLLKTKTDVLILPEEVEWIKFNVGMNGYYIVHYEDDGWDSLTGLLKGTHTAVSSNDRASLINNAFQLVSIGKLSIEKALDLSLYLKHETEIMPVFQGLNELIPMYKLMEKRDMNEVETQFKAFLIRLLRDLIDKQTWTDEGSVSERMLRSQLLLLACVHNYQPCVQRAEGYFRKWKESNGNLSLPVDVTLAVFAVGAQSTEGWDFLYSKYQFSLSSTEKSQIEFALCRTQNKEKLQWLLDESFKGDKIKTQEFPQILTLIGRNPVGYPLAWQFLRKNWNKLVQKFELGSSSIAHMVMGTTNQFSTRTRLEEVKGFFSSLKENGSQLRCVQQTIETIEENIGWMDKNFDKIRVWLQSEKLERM
CAL PDZ FP-2: CAL PDZ peptide-binding inhibitors, primary screen, biochemical, fluorescence polarization, Cer-tagged CAL PDZ, HTS; Golgi-associated PDZ and coiled-coil motif-containing protein (Homo sapiens), Q9HD26; purified CAL PDZ, TMR-peptide fluorescence polarization, 1 h; inhibition, % at 20 µM; 330,000 compounds, 0.02% hits;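 active = highest replicate inhibition of at least 40%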;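 note: plate controls were DMSO neutral control wells for no effect and unlabeled competitor peptide control wells for full effect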
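Material: tagged CAL PDZ domain; buffer or medium: 25 mM sodium phosphate pH 7.4, 150 mM NaCl, TCEP, IgG, Thesit; compound dosing: single point, 20 µM; schedule: 1 h incubation at room temperature before polarization reading; measured by: FP readout, S and P plane fluorescence; read-out basis: percent inhibition from loss of millipolarization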
S100A4 inh HTS: inhibitors of S100A4-myosin IIA peptide binding, primary screen, biochemical, fluorescence polarization, TAMRA-MyoIIA peptide. Protein S100-A4 (Homo sapiens), P26447. inhibition, % at 10.7 µM. 360,000 compounds, 0.14% hits;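 active = mean inhibition of at least 70% across replicates, with every replicate also reaching that level; inconclusive = mean inhibition reaches 70% but some replicates fall short; inactive = mean inhibition below 70%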
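assay system = human S100A4 monomer with TAMRA-labelled myosin IIA peptide | also added = labelled myosin peptide probe, 5 nM | incubation = 5 min between mix addition and reading | control set = DMSO and TFP controls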
* hit, by the source's call; ? = inconclusive; nt = not tested or not shown. In the library only some 2.9% were active in any assay of this set; here they are far more common.

SMILES	SIRT5 inh	CAL PDZ FP-1	DENV2 CPE rescue	ERAP1 inh	CAL PDZ FP-2	S100A4 inh HTS
C[C@H]1CN([C@@H](C)CO)C(=O)Cc2cc(NC(=O)CCC(F)(F)F)ccc2O[C@H]1CN(C)Cc1ccc(-c2ccccc2)cc1	nt	0	57*	3	0	-5
Cc1noc(C)c1NC(=O)Nc1cccc2c1O[C@H](CN(C)C(=O)NC1CCCCC1)[C@H](C)CN([C@@H](C)CO)C2=O	3	nt	-4	0	nt	7
CC1(C)Cc2c(c(-c3ccco3)nc3sc4c(NCCO)ncnc4c23)CO1	10	9	4	-3	-4	3
CCC(=O)N1CC[C@@H]2[C@@H](CO)Nc3ccc(C#Cc4cccnc4)cc3[C@@H]21	19*	nt	-1	4	nt	-55
COc1ccc(C(=O)/C=C2\Sc3ccccc3N2C)cc1	-1	4	0	-3	1	5
CC(C)(C)NC(=O)COc1coc(CN2CCN(Cc3ccccc3)CC2)cc1=O	-4	-1	57*	-4	-1	-2
COCCNC(=O)C1(C)CCCN(C(=O)c2ccc(C(=O)OC)cc2)C1 (centres undefined)	0	nt	-4	0	nt	-3
Cc1cc(C)c2c(N)c(C(=O)c3ccc(Br)cc3)oc2n1	-3	-6	46*	1	0	-6
C[C@H](CO)N1C[C@H](C)[C@@H](CN(C)Cc2ccc(Cl)c(Cl)c2)Oc2ccc(NC(=O)CCCCCC(=O)Nc3ccccc3N)cc2CC1=O	26*	nt	-6	0	nt	1
COc1ccc(S(=O)(=O)N(C)C[C@@H]2Oc3ccc(NS(=O)(=O)c4ccc(Cl)cc4)cc3CC(=O)N([C@@H](C)CO)C[C@@H]2C)cc1	nt	nt	64*	nt	nt	nt
COC(=O)[C@@]1(Cc2ccc(F)cc2)[C@H]2c3cc(C(=O)N(C)C)n(Cc4ccc(OC(F)(F)F)cc4)c3C[C@H]2CN1C(=O)c1ccccc1	nt	nt	20*	nt	nt	-4
CO[C@H]1CN(C)C(=O)c2ccc(NC(=O)Nc3cccc(F)c3)cc2OC[C@@H](C)N(C(=O)Nc2c(C)noc2C)C[C@@H]1C	nt	nt	25*	1	nt	2
CC1=NCCN1CCNC(=O)Nc1ccc(C(C)(C)C)cc1	-1	nt	24*	nt	0	-7
COc1ccc2c(c1)C(=O)[C@@H](O)[C@H](c1ccc(OC)c(Br)c1)O2	nt	-1	nt	nt	0	nt
Nc1nonc1-n1nnc(C(=O)N/N=C/c2ccccn2)c1CNc1ccccc1	-2	131*	0	-3	0	1
Cc1ccc(S(=O)(=O)Nc2ccc3c(c2)C(=O)N([C@H](C)CO)C[C@H](C)[C@@H](CN(C)S(=O)(=O)c2ccccc2)OCCCC[C@@H](C)O3)cc1	4	nt	?	1	nt	6
COc1ccc(NC(=O)CN2CCN(c3ccccn3)CC2)cc1Cl	29*	-7	-6	-1	nt	0
C/C=C/c1ccc([C@H]2[C@@H](CO)N(CC3CCCC3)C23CN(S(=O)(=O)CC)C3)cc1	6	nt	23*	0	nt	24
COCC#Cc1ccc2c(c1)O[C@H](CN(C)C(=O)C1CC1)[C@H](C)CN([C@@H](C)CO)S2(=O)=O	1	nt	2	0	nt	4
CCN(C[C@H]1N[C@H](CO)[C@H]1c1ccc(-c2ccc(F)cc2)cc1)C(=O)COC	8	nt	-3	nt	nt	51
COc1cnc(-c2ccccn2)nc1N(C)C	7	73*	-8	14	0	-7
COC(=O)C[C@H]1CC[C@H]2[C@H](COc3ccc(NC(=O)Nc4cccc(Cl)c4)cc3C(=O)N2C)O1	-3	nt	-4	1	nt	34
c1ccc(-c2nc(-c3ccncc3)n[nH]2)nc1	-4	0	-3	0	1	2
CCN1CCN(CCNC(=O)c2ccc(CS(=O)(=O)c3c(Cl)cccc3Cl)o2)CC1	nt	-4	?	nt	0	8
CCC1CCc2sc(C(=O)OCC(=O)N(CCOC)c3c(N)n(Cc4ccccc4)c(=O)[nH]c3=O)cc2C1 (centres undefined)	1	-6	9	-4	-1	-4
SMILES	SIRT5 inh	CAL PDZ FP-1	DENV2 CPE rescue	ERAP1 inh	CAL PDZ FP-2	S100A4 inh HTS
CSCCC(NC(=O)c1ccco1)C(=O)NCCc1ccc(Cl)cc1 (centres undefined)	nt	100*	-2	0	0	-1
C[C@@H]1CCCCO[C@@H](CN(C)Cc2ccccc2)[C@@H](C)CN([C@@H](C)CO)C(=O)c2cc(NC(=O)C3CCCCC3)ccc2O1	3	nt	27*	-1	nt	1
O=C(NCc1cccnc1)c1ccc(Cl)c(S(=O)(=O)N2CCCCCC2)c1	-2	-3	0	1	0	7
CCc1cc(Cn2nc(-c3ccccc3)cc2C(=O)NCc2cccc(C(F)(F)F)c2)on1	1	-2	-4	1	0	-14
Cc1c2cc(O)c(=O)cc-2oc2cc(O)c(O)cc12	29*	nt	nt	0	10	180*
Cc1ccc(-n2cccn2)c(CN2CCCC(C(=O)c3ccc4c(c3)OCO4)C2)c1 (centres undefined)	5	-1	nt	7	-2	-1
CN(C)C(=O)c1cccc(-c2ccc3c(c2)[C@@H]2[C@@H](CCN2C(=O)Cc2ccccc2)[C@H](CO)N3)c1	2	nt	9	-1	nt	-92
C[C@@H]1CN([C@@H](C)CO)C(=O)Cc2cc(NC(=O)CCCCCC(=O)Nc3ccccc3N)ccc2O[C@@H]1CN(C)Cc1ccc2c(c1)OCO2	6	nt	60*	-3	nt	-2
Cc1ncc(CO)c(/C=N/NC(=O)c2ccccc2Br)c1O	-4	-1	8	54*	-3	3
CNC[C@H]1Oc2ccc(NC(=O)CCC(F)(F)F)cc2CC(=O)N([C@@H](C)CO)C[C@@H]1C	0	nt	4	-1	nt	3
